Consider four compounds from ChEMBL document CHEMBL1154210, “Reversal of fluconazole resistance by sulfated sterols from the marine sponge Topsentia sp” (J Nat Prod, 2009).

One data set relates to Nakaseomyces glabratus. Nature of the data set: Antimicrobial activity against Candida glabrata. It is filed as functional, organism-based.
The next data set relates to Pichia kudriavzevii. Briefly: Antimicrobial activity against Candida Krusei. It is filed as functional, organism-based.
Another data set relates to Cryptococcus neoformans. Briefly: Antimicrobial activity against Cryptococcus neoformans. It is filed as functional, organism-based.
For data set [1], the system named is Plasmodium falciparum. Briefly: Antiprotozoal activity Plasmodium falciparum W2. It is filed as functional, organism-based.
Another data set relates to Staphylococcus aureus. Nature of the data set: Antimicrobial activity against methicillin resistant Staphylococcus aureus. It is filed as functional, organism-based.
The subject of data set [2] is Mycobacterium intracellulare. Nature of the data set: Antimicrobial activity against Mycobacterium intracellular. It is filed as functional, organism-based.
In data set [3] the test system is Plasmodium falciparum. Nature of the data set: Antiprotozoal activity Plasmodium falciparum D6. It is filed as functional, organism-based.
For the next data set, the system named is Leishmania donovani. Briefly: Antiprotozoal activity Leishmania donovani by Alamar blue assay. It is filed as functional, organism-based.
The subject of data set [4] is Vero. Nature of the data set: Cytotoxicity against african green monkey Vero cells at 11.2 uM after 48 hrs by neutral red assay. It is filed as cell-based. The conditions noted are these: chlorocebus sabaeus.
In data set [5] the test system is Saccharomyces cerevisiae. Nature of the data set: Antimicrobial activity against azole-resistant Saccharomyces cerevisiae expressing null pump at 26 uM after 40 to 48 hrs in presence of fluconazole. It is filed as functional. Put shortly: (§1)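 S. cerevisiae strains (MDR1-overexpressing or null pump) inoculated in YPD at 1 × 10^4 CFU/mL final into saline-diluted samples. Fluconazole in DMSO at ~1/10th its IC50, with DMSO-only duplicates. Absorbance at 630 nm read before and after 40–48 h at 30 °C. Checkerboard IC50s combined into FIC (combination/alone ratios summed).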

Data set [6] has as its system Saccharomyces cerevisiae. Nature of the data set: Antimicrobial activity against azole-resistant Saccharomyces cerevisiae expressing CDR1 efflux pump at 26 uM after 40 to 48 hrs in presence of fluconazole. It is filed as functional. Put shortly:
(§2)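 Checkerboard combination in S. cerevisiae CDR1 efflux pump strain: compound diluted in 0.9% saline, crossed with FLU (in DMSO) over all concentration pairs; inoculum in YPD broth at 1 × 10^4 CFU/mL; incubated 30 °C for 40–48 h; growth read at 630 nm before and after incubation. FIC = (IC50 combined/IC50 alone) summed for compound and FLU.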

The test system of data set [7] is Saccharomyces cerevisiae. Briefly: Antimicrobial activity against azole-resistant Saccharomyces cerevisiae expressing MDR1 at 26 uM after 40 to 48 hrs in presence of fluconazole. It is filed as functional. Put shortly:
as §1

The test system of data set [8] is Candida albicans. Briefly: Antimicrobial activity against fluconazole-susceptible Candida albicans isolate 1 at 26 uM ater 24 hrs in presence of fluconazole. The data set is classed as functional. Put shortly: (§3)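 C. albicans isolates #1 and #17 in YPD at 1 × 10^4 CFU/mL final with saline-diluted samples plus fluconazole (DMSO) at ~1/3rd its IC50. 630 nm readings taken before and after 24 h at 37 °C. FIC was derived from checkerboard IC50s of each agent alone and in combination.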

Data set [9] deals with Candida albicans. Nature of the data set: Antimicrobial activity against fluconazole-resistant Candida albicans isolate 17 at 26 uM ater 24 hrs in presence of fluconazole. It is filed as functional. Put shortly:
as §3

For data set [10], the system named is Candida albicans. Nature of the data set: Antimicrobial activity against Fluconazole susceptible Candida albicans 1587 at 5.7 uM ater 24 hrs in presence of fluconazole. It is filed as functional. Put shortly:
(§4)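 Broth microdilution in YPD with C. albicans inoculum at 1 × 10^4 CFU/mL final; samples diluted in 0.9% saline. Fluconazole in DMSO at ~1/3rd its IC50, with DMSO-only duplicates. OD 630 nm read before and after 37 °C for 24 h. A checkerboard of sample × fluconazole gave FIC = sum of combination/alone IC50 ratios for each agent.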

For data set [11], the system named is Candida albicans. Briefly: Antimicrobial activity against fluconazole-resistant Candida albicans 1758 over expressing MDR1 at 5.7 uM ater 24 hrs in presence of fluconazole. It is filed as functional. Put shortly:
as §4

The test system of data set [12] is Saccharomyces cerevisiae. Briefly: Antimicrobial activity against azole-resistant Saccharomyces cerevisiae expressing null pump at 13 uM after 40 to 48 hrs in presence of fluconazole. The data set is classed as functional. Put shortly: as §1
Data set [13] has as its system Saccharomyces cerevisiae. Nature of the data set: Antimicrobial activity against azole-resistant Saccharomyces cerevisiae expressing CDR1 efflux pump at 13 uM after 40 to 48 hrs in presence of fluconazole. The data set is classed as functional. Put shortly: as §2
For data set [14], the system named is Saccharomyces cerevisiae. Nature of the data set: Antimicrobial activity against azole-resistant Saccharomyces cerevisiae expressing MDR1 at 13 uM after 40 to 48 hrs in presence of fluconazole. The data set is classed as functional. Put shortly:
as §1

Data set [15] concerns Candida albicans. Briefly: Antimicrobial activity against fluconazole-susceptible Candida albicans isolate 1 at 13 uM ater 24 hrs in presence of fluconazole. The data set is classed as functional. Put shortly:
as §3

Data set [16] has as its system Candida albicans. Briefly: Antimicrobial activity against fluconazole-resistant Candida albicans isolate 17 at 13 uM ater 24 hrs in presence of fluconazole. The data set is classed as functional. Put shortly: as §3
Data set [17] relates to Candida albicans. Nature of the data set: Antimicrobial activity against fluconazole-susceptible Candida albicans 1587 at 189 uM ater 24 hrs in presence of fluconazole. It is filed as functional. Put shortly: as §4
For data set [18], the system named is Candida albicans. Nature of the data set: Antimicrobial activity against fluconazole-resistant Candida albicans 1758 over expressing MDR1 at 189 uM ater 24 hrs in presence of fluconazole. The data set is classed as functional. Put shortly: as §4
Data set [19] concerns Vero. Nature of the data set: Cytotoxicity against african green monkey Vero cells at 9 uM after 48 hrs by neutral red assay. The data set is classed as cell-based. The conditions noted are these: chlorocebus sabaeus.
The subject of data set [20] is Candida albicans. Briefly: Antimicrobial activity against Fluconazole susceptible Candida albicans 1587 at 194 uM ater 24 hrs in presence of fluconazole. The data set is classed as functional. Put shortly:
as §4

In data set [21] the test system is Candida albicans. Briefly: Antimicrobial activity against fluconazole-resistant Candida albicans 1758 over expressing MDR1 at 194 uM ater 24 hrs in presence of fluconazole. It is filed as functional. Put shortly: as §4
The test system of data set [22] is Vero. Nature of the data set: Cytotoxicity against african green monkey Vero cells at 9.25 uM after 48 hrs by neutral red assay. It is filed as cell-based. The conditions noted are these: chlorocebus sabaeus.

Calls of active or inactive are those of the source. The rule behind the calls is not given here.

Take `C/C=C(\CC[C@](C)(O)[C@H]1[C@@H](O)C[C@H]2[C@@H]3CCc4cc(O)ccc4[C@H]3CC[C@@]21C)C(C)C` [GEODISTEROL]: the outcome (in the data set on Nakaseomyces glabratus; in the data set with Pichia kudriavzevii; with Cryptococcus neoformans; in the data set on Plasmodium falciparum [1]; with Staphylococcus aureus; in data set [2]) was inactive. In addition, the outcome in the data set on Plasmodium falciparum [3] and in the data set with Leishmania donovani was inactive. Moreover, in the data set on Vero [4], the Activity entry is “Non-toxic”.
For `CC(C)[C@@H]1OC(=O)[C@@H](Cc2ccccc2)N(C)C(=O)[C@H](C(C)C)OC(=O)[C@@H](Cc2ccccc2)N(C)C(=O)[C@H](C(C)C)OC(=O)[C@@H](Cc2ccccc2)N(C)C1=O` [BEAUVERICIN], the “fractional inhibitory concentration index (FICI)” value in the data set with Saccharomyces cerevisiae [5] is 3.38; in the data set on Saccharomyces cerevisiae [6], 0.04; in the data set with Saccharomyces cerevisiae [7], 2.28; with Candida albicans [8], 0.5; in the data set on Candida albicans [9] it was 0.7; in the data set on Candida albicans [10] it was 0.5. In the data set on Candida albicans [11], the “fractional inhibitory concentration index (FICI)” value is listed as 2.8.
With `C/C=C(\CC[C@](C)(O)[C@H]1[C@@H](O)C[C@H]2[C@@H]3CCc4cc(OS(=O)(=O)[O-])ccc4[C@H]3CC[C@@]21C)C(C)C.[Na+]`, the “fractional inhibitory concentration index (FICI)” value was 1.1 with Saccharomyces cerevisiae [12]; 1.04 in the data set on Saccharomyces cerevisiae [13]; 0.08 in the data set on Saccharomyces cerevisiae [14]; 1.5 in the data set on Candida albicans [15]; 1.3 with Candida albicans [16]; 1.7 in the data set with Candida albicans [17]. Moreover, the “fractional inhibitory concentration index (FICI)” value in the data set on Candida albicans [18] is reported as 0.2. The outcome (in the data set on Nakaseomyces glabratus; in the data set on Pichia kudriavzevii; with Cryptococcus neoformans; in the data set on Plasmodium falciparum [1]; in the data set with Staphylococcus aureus; in data set [2]) was inactive. For the same compound, the result with Plasmodium falciparum [3] and with Leishmania donovani was inactive. In addition, the Activity result in the data set on Vero [19] is “Non-toxic”.
For `C=C(CC[C@](C)(O)[C@H]1[C@@H](O)C[C@H]2[C@@H]3CCc4cc(OS(=O)(=O)[O-])ccc4[C@H]3CC[C@@]21C)C(C)C.[Na+]`, the “fractional inhibitory concentration index (FICI)” value in the data set on Saccharomyces cerevisiae [12] was 0.75; in the data set on Saccharomyces cerevisiae [13], 1.34; in the data set on Saccharomyces cerevisiae [14] it was 0.15; with Candida albicans [15] it was 1.7; in the data set with Candida albicans [16], 1.8; with Candida albicans [20], 1.6. In the data set with Candida albicans [21], the “fractional inhibitory concentration index (FICI)” value came to 0.2. Moreover, the result (with Nakaseomyces glabratus; in the data set with Pichia kudriavzevii; in the data set with Cryptococcus neoformans; in the data set on Plasmodium falciparum [1]; in the data set on Staphylococcus aureus; in data set [2]) was inactive. In addition, the outcome in the data set on Plasmodium falciparum [3] and in the data set with Leishmania donovani was inactive. Further, the Activity entry with Vero [22] is recorded as “Non-toxic”.
